Bioassay records: PubChem, The Scripps Research Institute Molecular Screening Center
Rows were chosen to be rich in hits. Some 4.5% of all compounds tested hit in one or more screens of this group.
OX1R antag-1 = human HCRTR1 antagonism. CHO/OX1R cells, Fluo-8 calcium fluorescence, orexin A. inhibition, % at 5 µM. hit rate 0.43% among 330,000. AID 434989;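 active means inhibition above its plate's threshold, mean inhibition of all tested compounds on the plate plus 3 SD, cut at about 37% in these data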;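 further: 0% = orexin A challenge wells and 100% = SB-334867-A antagonist wells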
CHO parental Ca = counter-screen: ATP calcium response change in parental CHO cells; AID 463079; hit rate 0.63% among 330,000; inhibition, % at 5.6 µM; parental CHO-K1, ATP-induced calcium, Fluo-8 fluorescence;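 active means inhibition above that plate's mean sample inhibition plus 3 SD, cut at about 26% in these data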;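 further: 0% = ATP-challenged DMSO wells and 100% = DMSO wells without ATP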
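Test system: untransfected parental CHO cell line. Compound: one dose, 5.6 µM nominal. Detection: intracellular calcium via Fluo-8 no-wash fluorescent dye. Measure: % inhibition. Benchmarks: ATP-challenged DMSO wells low, unchallenged DMSO wells high.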
OX1R antag-2 = antagonists of human orexin 1 receptor (OX1R) | O43613 | OX1R-expressing cells, FRET antagonist read-out | inhibition, % at 6.6 µM | hit rate 1.8% among 330,000; in the data active means inhibition mostly above about 38%, no sharp cut-off; inactive means mostly below about 40%;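 further: 0% = agonist challenge alone and 100% = reference antagonist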
TAAR1 antag = antagonists of human TAAR1 | inhibition, % at 3 µM | hit rate 1.5% among 360,000 | AID 624466 | CHO RD-HGA16 TAAR1, Fluo-8 calcium fluorescence, antagonist;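 active means inhibition above a per-plate cutoff, the mean inhibition of test compounds on that plate plus 3 SD, cut at about 49% in these data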;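 further: 0% = DMSO plus EC80 beta-PEA response and 100% = DMSO alone without agonist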
Target sequence (Q96RJ0 whole entry, looked up): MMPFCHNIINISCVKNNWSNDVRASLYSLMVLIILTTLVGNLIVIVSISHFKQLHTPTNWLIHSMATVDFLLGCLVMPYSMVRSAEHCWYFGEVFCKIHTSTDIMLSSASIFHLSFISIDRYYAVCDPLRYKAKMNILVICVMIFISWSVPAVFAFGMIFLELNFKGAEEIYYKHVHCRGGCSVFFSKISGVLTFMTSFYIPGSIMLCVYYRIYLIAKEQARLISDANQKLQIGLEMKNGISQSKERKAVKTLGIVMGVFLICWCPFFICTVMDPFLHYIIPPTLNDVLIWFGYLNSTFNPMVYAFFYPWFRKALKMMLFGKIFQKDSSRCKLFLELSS
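Test system: hTAAR1-expressing CHO RD-HGA16 cells, Gα16-coupled; Probe or stimulus: EC80 β-phenethylamine stimulus; Compound dosing: single nominal final test compound concentration of 3 µM; Timing: 140 s kinetic read after compound, 140 s after agonist; Signal: Fluo-8 calcium-sensitive fluorescence; Measure: % inhibition of agonist calcium response; Controls: DMSO and EC80 PEA controls.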
GPR7 antag = human neuropeptides B/W receptor 1 antagonism; hit rate 1.1% among 290,000; inhibition, % at 4.4 µM; GPR7-expressing cells, fluorescence antagonist assay; P48145; in the data active means inhibition above about 16%, passing the limit was not always enough;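 further: cells stimulated with the agonist NPW; 0% = agonist with vehicle and 100% = vehicle without agonist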
Target sequence (P48145 whole entry, looked up): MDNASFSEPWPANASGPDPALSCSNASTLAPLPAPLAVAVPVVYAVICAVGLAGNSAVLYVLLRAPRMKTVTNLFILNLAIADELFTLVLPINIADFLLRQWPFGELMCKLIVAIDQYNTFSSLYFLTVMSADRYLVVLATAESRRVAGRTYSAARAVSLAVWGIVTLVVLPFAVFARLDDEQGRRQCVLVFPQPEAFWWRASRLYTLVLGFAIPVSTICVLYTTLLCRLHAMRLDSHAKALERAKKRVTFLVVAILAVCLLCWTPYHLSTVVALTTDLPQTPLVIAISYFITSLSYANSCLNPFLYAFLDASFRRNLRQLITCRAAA
TAAR1 agonist = agonists of human TAAR1 | AID 624467 | hit rate 0.99% among 360,000 | CHO RD-HGA16 TAAR1, Fluo-8 calcium fluorescence; vehicle wells 0%, saturating PEA agonist 100% | Q96RJ0 | activation, % at 3 µM;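 active means activation above the mean activation of all test compounds in the run plus 3 SD, cut at about 38% in these data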
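System: CHO-derived RD-HGA16 cells with stable Gα16 and human TAAR1 / Times: 17-24 h plating, Fluo-8 75 min 37 °C, 30 min RT / Technique: calcium-sensitive Fluo-8 signal, excitation 470-495, emission 515-575 nm / Measure: % activation relative to PEA EC100 response / Benchmarks: DMSO and PEA EC100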
TAAR1 nonsel count = nonselective antagonist in TAAR1 antagonist counter-screen. shares compounds with TAAR1 antag. counterscreen cell line, calcium fluorescence, antagonist mode. inhibition, % at 3 µM. hit rate 77% among 2,400. AID 651780; in the data active means inhibition above about 22%;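 further: CHO-Ga16 host cells stimulated with ATP at an EC80 level; 0% = agonist EC80 plus vehicle and 100% = vehicle without agonist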
TAAR1 antag conf = confirmation of human TAAR1 antagonists | shares compounds with TAAR1 antag | TAAR1-expressing cells, fluorescence antagonist read-out | inhibition, % at 3 µM | hit rate 40% among 2,400; in the data active means inhibition above about 49%;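 further: CHO-Ga16 host cells challenged with agonist PEA near its EC80; 0% = agonist at EC80 plus vehicle and 100% = vehicle with no agonist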
Ga16 nonsel ag = nonselective Ga16 agonism, counter-screen; shares compounds with TAAR1 antag; Ga16-expressing cells, calcium fluorescence, agonist counterscreen; activation, % at 3 µM; hit rate 18% among 2,400; in the data active means activation above about 12%;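 further: 0% = vehicle wells and 100% = saturating stimulus response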
TAAR1 ag counter = TAAR1 agonism, antagonist counter-screen. shares compounds with TAAR1 antag. hTAAR1 cell line, fluorescence activation, agonist mode. activation, % at 3 µM. hit rate 2% among 2,400; in the data active means activation above about 37%;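 further: CHO cells stably expressing TAAR1 with calcium dye readout; 0% = DMSO vehicle and 100% = full agonist response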
* marks the source's active call; other numbers are inactive results.

`CC(C)CN(C(=O)COC(=O)c1ccc([N+](=O)[O-])s1)c1c(N)n(Cc2ccccc2)c(=O)[nH]c1=O` gave OX1R antag-1 -11, CHO parental Ca -5, OX1R antag-2 28, TAAR1 antag -9 and TAAR1 agonist 1.
For Cc1cc(C)c2nc(-c3ccncc3)cc(C(=O)N3CCN(Cc4ccccc4Cl)CC3)c2c1 the results were OX1R antag-1 -31, CHO parental Ca -27, OX1R antag-2 39, TAAR1 antag 27, GPR7 antag -16 and TAAR1 agonist 1.
Cc1cc(C)cc(Nc2ccc3nonc3c2[N+](=O)[O-])c1 was read as OX1R antag-1 -11, CHO parental Ca -4, OX1R antag-2 31, TAAR1 antag -3 and TAAR1 agonist -3.
COc1ccc(Cl)cc1NC(=O)COC(=O)/C=C/c1c(C)nn(C2CCS(=O)(=O)C2)c1Cl (stereo not drawn) was read as OX1R antag-1 32, CHO parental Ca 44*, OX1R antag-2 56, TAAR1 antag 53*, GPR7 antag -14, TAAR1 agonist 16, TAAR1 nonsel count 42*, TAAR1 antag conf 41, Ga16 nonsel ag 13* and TAAR1 ag counter 13.
Screening O=c1c2nnn(-c3ccc(Br)cc3)c2ncn1Cc1ccccn1 returned OX1R antag-1 -18, CHO parental Ca -8, OX1R antag-2 -4, TAAR1 antag -23, GPR7 antag -7 and TAAR1 agonist 1.
For COc1ccc(C(=O)N2N=C(c3cccc(NS(C)(=O)=O)c3)CC2c2cccs2)cc1 (stereo not drawn) the results were OX1R antag-1 -19, CHO parental Ca -3, OX1R antag-2 9, TAAR1 antag 61*, GPR7 antag 5, TAAR1 agonist 13, TAAR1 nonsel count 31*, TAAR1 antag conf 48, Ga16 nonsel ag 10 and TAAR1 ag counter 12.
`CCOC(=O)N1CCN(C(=O)COC(=O)C2CCN(S(=O)(=O)c3ccc(C)c(C)c3)CC2)CC1` gave OX1R antag-1 -18, CHO parental Ca -23, OX1R antag-2 12, TAAR1 antag 3 and TAAR1 agonist 1.
For COc1ccc(NC(=O)c2cc(-c3ccccn3)nc3ccccc23)cc1S(=O)(=O)N(C)C the results were OX1R antag-1 -6, CHO parental Ca -19, OX1R antag-2 17, TAAR1 antag 69*, TAAR1 agonist 22, TAAR1 nonsel count 25*, TAAR1 antag conf 43, Ga16 nonsel ag 9 and TAAR1 ag counter 10.
Screening COc1ccc(C(C(=O)NCC2CCCO2)N(Cc2cccs2)C(=O)c2snc(C(N)=O)c2N)cc1OC (stereo not drawn) returned OX1R antag-1 -20, CHO parental Ca -19, OX1R antag-2 16, TAAR1 antag 55*, GPR7 antag 2, TAAR1 agonist 23, TAAR1 nonsel count 25*, TAAR1 antag conf 44, Ga16 nonsel ag 9 and TAAR1 ag counter 15.
COc1ccc(Nc2nc(-c3cccs3)nc3ccccc23)cc1S(=O)(=O)N1CCOCC1 was read as OX1R antag-1 -5, CHO parental Ca 4, OX1R antag-2 40, TAAR1 antag 71*, TAAR1 agonist 15, TAAR1 nonsel count 30*, TAAR1 antag conf 49*, Ga16 nonsel ag 10 and TAAR1 ag counter 7.
For Cc1onc(-c2c(F)cccc2Cl)c1C(=O)Nc1cccc(S(=O)(=O)N2CCOCC2)c1 the results were OX1R antag-1 4, CHO parental Ca -11, OX1R antag-2 14, TAAR1 antag 50*, TAAR1 agonist 14, TAAR1 nonsel count 26*, TAAR1 antag conf 39, Ga16 nonsel ag 8 and TAAR1 ag counter 11.
Cc1cc(C)cc(NC(=O)[C@@H](NC(=O)c2ccco2)C(C)C)c1 was read as OX1R antag-1 -20, CHO parental Ca -9, OX1R antag-2 59, TAAR1 antag -1, GPR7 antag -10 and TAAR1 agonist -5.
For Cc1ccc(C(=O)NCC(=O)OCC(=O)/C=C2\N(C)c3ccccc3C2(C)C)cc1C the results were OX1R antag-1 -36, CHO parental Ca -15, OX1R antag-2 16, TAAR1 antag 58*, GPR7 antag -6, TAAR1 agonist 3, TAAR1 nonsel count 29*, TAAR1 antag conf 41, Ga16 nonsel ag 6 and TAAR1 ag counter 8.
Screening CCCc1cc(C(=O)Nc2ccc(C(=O)c3ccccc3)cc2)n(C)n1 returned OX1R antag-1 -16, CHO parental Ca -8, OX1R antag-2 21, TAAR1 antag 72*, GPR7 antag 16, TAAR1 agonist -1, TAAR1 nonsel count 34*, TAAR1 antag conf 55*, Ga16 nonsel ag 7 and TAAR1 ag counter 4.
`CCOC(=O)C(NC(=O)CC)(Nc1ccccc1)C(F)(F)F` (stereo not drawn) gave OX1R antag-1 -8, CHO parental Ca -14, OX1R antag-2 9, TAAR1 antag -35, GPR7 antag -5 and TAAR1 agonist 2.
Cc1c(C(=O)N(Cc2ccccc2)C(C)C)oc2ccc(S(=O)(=O)N3CCOCC3)cc12 was read as OX1R antag-1 -13, CHO parental Ca -18, OX1R antag-2 14, TAAR1 antag 80*, GPR7 antag 13, TAAR1 agonist 11, TAAR1 nonsel count 33*, TAAR1 antag conf 61*, Ga16 nonsel ag 13* and TAAR1 ag counter 11.
`O=S(=O)(NCc1cccs1)c1ccc(Br)cc1` gave OX1R antag-1 4, CHO parental Ca -14, OX1R antag-2 14, TAAR1 antag 17, GPR7 antag -12 and TAAR1 agonist 0.
For Cc1csc(SCCn2c(N3CCN(c4ccccc4)CC3)nc3c2c(=O)[nH]c(=O)n3C)n1 the results were OX1R antag-1 -10, CHO parental Ca -8, OX1R antag-2 6, TAAR1 antag 54*, GPR7 antag -16, TAAR1 agonist 16, TAAR1 nonsel count 19, TAAR1 antag conf 39, Ga16 nonsel ag 8 and TAAR1 ag counter 9.
`O=S(=O)(/N=C(\c1ccccc1)N1CCOCC1)c1ccc(Cl)cc1` gave OX1R antag-1 3, CHO parental Ca -5, OX1R antag-2 6, TAAR1 antag 16, GPR7 antag 12 and TAAR1 agonist 1.
`O=C(c1ccco1)N(CCCN1CCOCC1)c1nc(-c2ccc(F)cc2)cs1` gave OX1R antag-1 -10, CHO parental Ca -20, OX1R antag-2 20, TAAR1 antag 57*, GPR7 antag 7, TAAR1 agonist 8, TAAR1 nonsel count 20, TAAR1 antag conf 39, Ga16 nonsel ag 5 and TAAR1 ag counter 6.
